Reference: ChEMBL document CHEMBL4425113, “Chromenopyrazole, a Versatile Cannabinoid Scaffold with in Vivo Activity in a Model of Multiple Sclerosis” (J Med Chem, 2016)

Assays:
Cannabinoid receptor 1 = Cannabinoid receptor 1 (Homo sapiens, UniProt P21554); experiment: biochemical; assay type: cell-based, HEK293
Homo sapiens [1] = species: Homo sapiens; experiment: Selectivity ratio of Ki for human CB2 receptor to Ki for human CB1 receptor
Cannabinoid receptor 2 [2] = molecular target: T1, Cannabinoid receptor 2 (Homo sapiens, UniProt P34972); experiment: Displacement of [3H]-CP55940 from human CB2 receptor expressed in HEK293 cell membranes after 90 mins by liquid scintillation counting method
Homo sapiens [3] = species: Homo sapiens; experiment: Selectivity ratio of Ki for human CB1 receptor to Ki for human CB2 receptor
Method in brief: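 Membranes from cells transfected with hCB1 (8 μg/well; Tris 50 mM, MgCl2 5 mM, EDTA 2.5 mM, BSA 0.5 mg/mL, pH 7.4) or hCB2 (4 μg/well; EGTA 2.5 mM, BSA 1 mg/mL, pH 7.5); [3H]CP55940, 90 min at 30 °C. […] Nonspecific binding 10 μM WIN55212-2; GF/C filtration, scintillation; ≥3 experiments in triplicate.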

[4] = Binding affinity to PDEA modified AGP (unknown origin) at 40 uM by surface plasmon resonance method; assay type: ADME; conditions: human, isolated protein
Cannabinoid receptor 2 [5] = molecular target: T1, Cannabinoid receptor 2; experiment: Agonist activity at human CB2 receptor expressed in HEK293 cell membranes assessed as inhibition of forskolin-stimulated cAMP accumulation after 60 mins by HTRF assay; assay type: functional, cell-based

T1 sequence (P34972 whole entry): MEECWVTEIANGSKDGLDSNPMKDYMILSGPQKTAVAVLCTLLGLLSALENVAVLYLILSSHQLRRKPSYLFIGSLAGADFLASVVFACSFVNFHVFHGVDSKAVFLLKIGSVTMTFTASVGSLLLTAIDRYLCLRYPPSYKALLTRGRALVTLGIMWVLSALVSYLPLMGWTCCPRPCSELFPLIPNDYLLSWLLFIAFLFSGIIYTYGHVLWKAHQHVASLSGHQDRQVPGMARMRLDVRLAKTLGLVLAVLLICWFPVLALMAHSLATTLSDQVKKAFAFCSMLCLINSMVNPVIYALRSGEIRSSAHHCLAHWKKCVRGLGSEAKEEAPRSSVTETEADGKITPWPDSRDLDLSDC
Cannabinoid receptor 1, sequence (P21554 whole entry): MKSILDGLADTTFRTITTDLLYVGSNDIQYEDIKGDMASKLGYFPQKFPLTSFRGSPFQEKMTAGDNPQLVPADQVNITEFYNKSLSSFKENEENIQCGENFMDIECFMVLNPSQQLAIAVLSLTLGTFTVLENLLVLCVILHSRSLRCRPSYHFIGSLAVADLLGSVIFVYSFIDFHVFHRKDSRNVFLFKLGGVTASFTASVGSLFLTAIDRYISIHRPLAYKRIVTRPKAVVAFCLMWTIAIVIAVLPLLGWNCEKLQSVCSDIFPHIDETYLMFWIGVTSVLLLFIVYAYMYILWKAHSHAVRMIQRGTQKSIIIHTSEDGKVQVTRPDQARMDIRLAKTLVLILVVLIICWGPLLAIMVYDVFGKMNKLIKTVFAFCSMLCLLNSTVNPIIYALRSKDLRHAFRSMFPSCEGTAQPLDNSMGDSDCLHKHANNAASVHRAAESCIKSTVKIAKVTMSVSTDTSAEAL

## CCCCCCC(C)(C)c1cc(O)c2c(c1)OC(C)(C)c1cn(C)nc1-2
Cannabinoid receptor 1; hek293
  Ki: 14.2 nM
Homo sapiens [1]
  Ratio Ki: > 2500

## CCCCCCC(C)(C)c1cc(O)c2c(c1)OC(C)(C)c1cnn(-c3ccc(Cl)c(Cl)c3)c1-2
Cannabinoid receptor 1; hek293
  Ki: 514 nM
Cannabinoid receptor 2 [2]; hek293
  Ki: 270 nM
Homo sapiens [3]
  Ratio Ki: 1.9

## CCCCCCC(C)(C)c1cc(OCc2ccccc2)c2c(c1)OC(C)(C)c1cnn(-c3ccc(Cl)c(Cl)c3)c1-2
Cannabinoid receptor 1
  Ki: > 40000 nM
Cannabinoid receptor 2 [2]
  Ki: 3740 nM
Homo sapiens [3]
  Ratio Ki: > 10.7

## CCCCCCC(C)(C)c1cc(OCCCO)c2c(c1)OC(C)(C)c1cn(C)nc1-2
Cannabinoid receptor 1
  Ki: > 40000 nM
Cannabinoid receptor 2 [2]
  Ki: 364 nM
Homo sapiens [3]
  Ratio Ki: > 110

## CCCCCCC(C)(C)c1cc(OCc2ccccc2)c2c(c1)OC(C)(C)c1cnn(-c3ccc(Cl)cc3Cl)c1-2
Cannabinoid receptor 1
  Ki: > 40000 nM
Cannabinoid receptor 2 [2]
  Ki: > 40000 nM

## CCCCCCC(C)(C)c1cc(O)c2c(c1)OC(C)(C)c1cn(CC)nc1-2
Cannabinoid receptor 1; hek293
  Ki: 18.6 nM
Homo sapiens [1]
  Ratio Ki: > 2000

## CCCCCCC(C)(C)c1cc(O)c2c(c1)OC(C)(C)c1cnn(-c3cc(F)cc(F)c3)c1-2
Cannabinoid receptor 1
  Ki: > 40000 nM
Cannabinoid receptor 2 [2]
  Ki: > 40000 nM

## CCCCCCC(C)(C)c1cc(OCc2ccccc2)c2c(c1)OC(C)(C)c1cnn(CC)c1-2
Cannabinoid receptor 1
  Ki: 614 nM
Cannabinoid receptor 2 [2]
  Ki: 296 nM
Homo sapiens [3]
  Ratio Ki: 2

## CCCCCCC(C)(C)c1cc(OCCCO)c2c(c1)OC(C)(C)c1cnn(-c3ccc(Cl)cc3Cl)c1-2
Cannabinoid receptor 1
  Ki: > 40000 nM
Cannabinoid receptor 2 [2]
  Ki: > 40000 nM

## CCCCCCC(C)(C)c1cc(OCc2ccccc2)c2c(c1)OC(C)(C)c1cn(CC)nc1-2
Cannabinoid receptor 1
  Ki: 671 nM
Cannabinoid receptor 2 [2]
  Ki: 212 nM
Homo sapiens [3]
  Ratio Ki: 3.1

## CCCCCCC(C)(C)c1cc(OCCCBr)c2c(c1)OC(C)(C)c1cn(CC)nc1-2
Cannabinoid receptor 1
  Ki: 657 nM
Cannabinoid receptor 2 [2]
  Ki: 87.1 nM
Homo sapiens [3]
  Ratio Ki: 7.5

## CCCCCCC(C)(C)c1cc(OCCCO)c2c(c1)OC(C)(C)c1cnn(-c3ccc(Cl)c(Cl)c3)c1-2
Cannabinoid receptor 1
  Ki: > 40000 nM
Cannabinoid receptor 2 [2]
  Ki: > 40000 nM

## CCCCCCC(C)(C)c1cc(O)c2c(c1)OC(C)(C)c1cnn(-c3cccc(OC)c3)c1-2
Cannabinoid receptor 1
  Ki: 6440 nM
Cannabinoid receptor 2 [2]
  Ki: 562 nM
Homo sapiens [3]
  Ratio Ki: 11.5

## C=C(C)[C@@H]1CCC(C)=C[C@H]1c1c(O)cc(CCCCC)cc1O [CANNABIDIOL]
[4]
  PB: Active

## CCCC(C)(C)c1ccc2c(c1)OC(C)(C)[C@@H]1CC=C(C)C[C@@H]21
Cannabinoid receptor 2 [5]
  Emax: 98%
  IC50: 81.8 nM

## CCCCCCC(C)(C)c1cc(OCCCO)c2c(c1)OC(C)(C)c1cnn(CC)c1-2
Cannabinoid receptor 1
  Ki: 1610 nM
Cannabinoid receptor 2 [2]
  Ki: 440 nM
Homo sapiens [3]
  Ratio Ki: 3.6

## CCCCC/C=C\C/C=C\C/C=C\C/C=C\CCCC(=O)OC(CO)CO [2-ARACHIDONOYLGLYCEROL]
[4]
  PB: Active

## CCCCCCC(C)(C)c1cc(OCCO)c2c(c1)OC(C)(C)c1cn(CC)nc1-2
Cannabinoid receptor 1
  Ki: 6510 nM
Cannabinoid receptor 2 [2]
  Ki: 211 nM
Homo sapiens [3]
  Ratio Ki: 31
[4]
  PB: Active

## CCCCCCC(C)(C)c1cc(O)c2c(c1)OC(C)(C)c1cnn(C3CCCCC3)c1-2
Cannabinoid receptor 1
  Ki: 1140 nM
Cannabinoid receptor 2 [2]
  Ki: 53.7 nM
Homo sapiens [3]
  Ratio Ki: 21.5
[4]
  PB: Active

## CCCCC/C=C\C/C=C\C/C=C\C/C=C\CCCC(=O)NCCO [ANANDAMIDE]
[4]
  PB: Active

## CCCCCCC(C)(C)c1cc(OC)c2c(c1)OC(C)(C)c1cn[nH]c1-2
Cannabinoid receptor 1
  Ki: 272 nM
Cannabinoid receptor 2 [2]
  Ki: 87.1 nM
Homo sapiens [3]
  Ratio Ki: 3.1
[4]
  PB: Active

## CCCCCCC(C)(C)c1cc(OCC)c2c(c1)OC(C)(C)c1cnn(-c3ccc(Cl)c(Cl)c3)c1-2
Cannabinoid receptor 1
  Ki: > 40000 nM
Cannabinoid receptor 2 [2]
  Ki: 3540 nM
Homo sapiens [3]
  Ratio Ki: > 11.3

## CCCCCCC(C)(C)c1cc(O)c2c(c1)OC(C)(C)c1cn(CO)nc1-2
Cannabinoid receptor 1
  Ki: 218 nM
Cannabinoid receptor 2 [2]
  Ki: 59.4 nM
Homo sapiens [3]
  Ratio Ki: 3.7

## CCCCCCC(C)(C)c1cc2c(c3c1CCCO3)-c1c(cnn1CC)C(C)(C)O2
Cannabinoid receptor 1
  Ki: > 10000 nM
Cannabinoid receptor 2 [2]
  Ki: 564 nM
Homo sapiens [3]
  Ratio Ki: > 17.7
[4]
  PB: Active

## CCCCCCC(C)(C)c1cc(OC)c2c(c1)OC(C)(C)c1cnn(-c3ccc(Cl)cc3Cl)c1-2
Cannabinoid receptor 1
  Ki: 1690 nM
Cannabinoid receptor 2 [2]
  Ki: 1490 nM

## CCCCCCC(C)(C)c1cc(OC)c2c(c1)OC(C)(C)c1cnn(-c3ccc(Cl)c(Cl)c3)c1-2
Cannabinoid receptor 1
  Ki: 2320 nM
Cannabinoid receptor 2 [2]
  Ki: 2260 nM

## CCCCCCC(C)(C)c1cc(OCc2ccccc2)c2c(c1)OC(C)(C)c1cn(C)nc1-2
Cannabinoid receptor 1
  Ki: 702 nM
Cannabinoid receptor 2 [2]
  Ki: 209 nM
Homo sapiens [3]
  Ratio Ki: 3.3
